Test results taken from ChEMBL document CHEMBL3045743, “Synthesis and herbicidal activity of isoindoline-1,3-dione substituted benzoxazinone derivatives containing a carboxylic ester group” (J Agric Food Chem, 2009).

Legend:
Format in all cases: functional
[1] = system: Abutilon theophrasti; assay: Post-emergence herbicidal activity against Abutilon theophrasti (velvetleaf) assessed as growth inhibition at 75 g.a.i./ha applied at two-leaf stage measured after 15 days; settings: 360 h, read-out: GI
In short: (§1)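 Pot-grown weeds sown 5 mm deep in greenhouse clay soil (pH 6.5, 1.7% organic matter, CEC 12.9 cmol/kg) at 22-25 °C. Stock diluted with water and sprayed post-emergence: dicots at 2-leaf stage, monocots at 1-leaf stage. Untreated and DMF solvent controls were included. % growth inhibition was scored visually versus untreated controls after 15 days. Triplicates averaged.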

[2] = system: Setaria viridis; assay: Pre-emergence herbicidal activity against Setaria viridis (green foxtail) assessed as growth inhibition at 75 g.a.i./ha applied 24 hr after seeds were sown measured after 15 days; settings: read-out: GI
In short: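 Preliminary pre-emergence screen at a single rate of 75 g a.i./ha. Stock diluted with water and sprayed on greenhouse pots 24 h after seeds were sown 5 mm deep in clay soil (pH 6.5, 1.7% organic matter); grown at 22-25 °C. Untreated and DMF solvent controls included; triplicate. Visual % growth inhibition vs untreated after 15 days, averaged and banded (>80% top band).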

[3] = system: Echinochloa crus-galli; assay: Pre-emergence herbicidal activity against Echinochloa crus-galli (barnyard grass) assessed as growth inhibition at 75 g.a.i./ha applied 24 hr after seeds were sown measured after 15 days; settings: read-out: GI
In short: (§2)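 Weeds sown 5 mm deep in pots of greenhouse clay soil (pH 6.5, 37.5% clay, CEC 12.9 cmol/kg) and grown at 22-25 °C. Water-diluted formulation was applied pre-emergence 24 h after sowing. Untreated and DMF solvent controls were included. Growth inhibition was visually rated in % against untreated controls after 15 days, as the mean of triplicates.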

[4] = system: Digitaria sanguinalis; assay: Pre-emergence herbicidal activity against Digitaria sanguinalis (hairy crabgrass) assessed as growth inhibition at 75 g.a.i./ha applied 24 hr after seeds were sown measured after 15 days; settings: read-out: GI; in short: as §2
[5] = system: Amaranthus; assay: Pre-emergence herbicidal activity against Amaranthus ascendens assessed as growth inhibition at 75 g.a.i./ha applied 24 hr after seeds were sown measured after 15 days; settings: read-out: GI; in short: as §2
[6] = system: Chenopodium album; assay: Pre-emergence herbicidal activity against Chenopodium album assessed as growth inhibition at 75 g.a.i./ha applied 24 hr after seeds were sown measured after 15 days; settings: read-out: GI; in short: as §2
[7] = system: Abutilon theophrasti; assay: Pre-emergence herbicidal activity against Abutilon theophrasti (velvetleaf) assessed as growth inhibition at 75 g.a.i./ha applied 24 hr after seeds were sown measured after 15 days; settings: read-out: GI; in short: as §2
[8] = system: Setaria viridis; assay: Post-emergence herbicidal activity against Setaria viridis (green foxtail) assessed as growth inhibition at 75 g.a.i./ha applied at one-leaf stage measured after 15 days; settings: 360 h, read-out: GI; in short: as §1
[9] = system: Echinochloa crus-galli; assay: Post-emergence herbicidal activity against Echinochloa crus-galli (barnyard grass) assessed as growth inhibition at 75 g.a.i./ha applied at one-leaf stage measured after 15 days; settings: 360 h, read-out: GI; in short: as §1
[10] = system: Amaranthus; assay: Post-emergence herbicidal activity against Amaranthus ascendens assessed as growth inhibition at 75 g.a.i./ha applied at two-leaf stage measured after 15 days; settings: 360 h, read-out: GI; in short: as §1
[11] = system: Digitaria sanguinalis; assay: Post-emergence herbicidal activity against Digitaria sanguinalis (hairy crabgrass) assessed as growth inhibition at 75 g.a.i./ha applied at one-leaf stage measured after 15 days; settings: 360 h, read-out: GI; in short: as §1
[12] = system: Chenopodium album; assay: Post-emergence herbicidal activity against Chenopodium album assessed as growth inhibition at 75 g.a.i./ha applied at two-leaf stage measured after 15 days; settings: 360 h, read-out: GI; in short: as §1

Row | SMILES | inhibition of growth at 75 g/ha [1] [%] | inhibition of growth at 75 g/ha [2] [%] | inhibition of growth at 75 g/ha [3] [%] | inhibition of growth at 75 g/ha [4] [%] | inhibition of growth at 75 g/ha [5] [%] | inhibition of growth at 75 g/ha [6] [%] | inhibition of growth at 75 g/ha [7] [%] | inhibition of growth at 75 g/ha [8] [%] | inhibition of growth at 75 g/ha [9] [%] | inhibition of growth at 75 g/ha [10] [%] | inhibition of growth at 75 g/ha [11] [%] | inhibition of growth at 75 g/ha [12] [%]
1 | COC(=O)CN1C(=O)COc2cc(F)c(N3C(=O)c4ccccc4C3=O)cc21 | > 80 | < 50 | < 50 | < 50 | 50 | 50 | 50 | < 50 | < 50 | > 80 | < 50 | > 80
2 | C#CCN1C(=O)COc2cc(F)c(N3C(=O)c4ccc(F)cc4C3=O)cc21 | > 80 | > 80 | > 80 | > 80 | > 80 | > 80 | > 80 | > 80 | > 80 | > 80 | > 80 | > 80
3 | CCOC(=O)CN1C(=O)COc2cc(F)c(N3C(=O)c4ccccc4C3=O)cc21 | > 80 | < 50 | < 50 | < 50 | 50 | 50 | 50 | < 50 | < 50 | > 80 | < 50 | > 80
4 | CCOC(=O)CN1C(=O)COc2cc(F)c(N3C(=O)C4=C(CCCC4)C3=O)cc21 | > 80 | < 50 | < 50 | < 50 | > 80 | > 80 | > 80 | < 50 | < 50 | > 80 | < 50 | > 80
5 | CCOC(=O)C(c1ccccc1)N1C(=O)COc2cc(F)c(N3C(=O)C4=C(CCCC4)C3=O)cc21 (stereo unspecified) | > 80 | 50 | < 50 | 50 | > 80 | > 80 | 50 | > 80 | 50 | > 80 | > 80 | > 80
6 | COC(=O)C(C)N1C(=O)COc2cc(F)c(N3C(=O)C4=C(CCCC4)C3=O)cc21 (stereo unspecified) | > 80 | < 50 | < 50 | < 50 | 50 | 50 | > 80 | > 80 | > 80 | > 80 | > 80 | > 80
7 | COC(=O)CN1C(=O)COc2cc(F)c(N3C(=O)C4=C(CCCC4)C3=O)cc21 | > 80 | < 50 | < 50 | < 50 | 50 | 50 | 50 | 50 | 50 | > 80 | 50 | > 80
8 | CCOC(=O)C(C)N1C(=O)COc2cc(F)c(N3C(=O)C4=C(CCCC4)C3=O)cc21 (stereo unspecified) | > 80 | 50 | < 50 | 50 | > 80 | > 80 | > 80 | > 80 | > 80 | > 80 | > 80 | > 80
